These results are taken from ChEMBL document CHEMBL4190282, “The Conjugated Double Bond of Coniferyl Aldehyde Is Essential for Heat Shock Factor 1 Mediated Cytotoprotection” (J Nat Prod, 2017).

SMILES strings stand for the structures. Active and inactive are the calls of the source. The calls are words filed in the database; no cut-off is given here.

Test [1] concerns L132. Briefly: Cytoprotective activity against IR-induced caspase3 cleavage in human L-132 cells at 3 uM pretreated for 1 hr followed by 10 Gy irradiation measured after 48 hrs by immunoblotting analysis. The format is functional, cell-based. The gist of the method:
(§1)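 Human embryonic lung L132 cells in RPMI with 10% FBS. 1 h pretreatment at 3 μM, then 0.5 μM paclitaxel or 20 μM cisplatin for 24 h, or 10 Gy 137Cs γ-rays (3.81 Gy/min) for 48 h. Cleaved PARP and caspase-3 immunoblotted (ECL); bands normalized to loading control, fold-change vs negative control, ≥3 independent experiments.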

For test [2], the target named is T1, Heat shock factor protein 1 (Homo sapiens) (UniProt Q00613).
T1 sequence (whole entry): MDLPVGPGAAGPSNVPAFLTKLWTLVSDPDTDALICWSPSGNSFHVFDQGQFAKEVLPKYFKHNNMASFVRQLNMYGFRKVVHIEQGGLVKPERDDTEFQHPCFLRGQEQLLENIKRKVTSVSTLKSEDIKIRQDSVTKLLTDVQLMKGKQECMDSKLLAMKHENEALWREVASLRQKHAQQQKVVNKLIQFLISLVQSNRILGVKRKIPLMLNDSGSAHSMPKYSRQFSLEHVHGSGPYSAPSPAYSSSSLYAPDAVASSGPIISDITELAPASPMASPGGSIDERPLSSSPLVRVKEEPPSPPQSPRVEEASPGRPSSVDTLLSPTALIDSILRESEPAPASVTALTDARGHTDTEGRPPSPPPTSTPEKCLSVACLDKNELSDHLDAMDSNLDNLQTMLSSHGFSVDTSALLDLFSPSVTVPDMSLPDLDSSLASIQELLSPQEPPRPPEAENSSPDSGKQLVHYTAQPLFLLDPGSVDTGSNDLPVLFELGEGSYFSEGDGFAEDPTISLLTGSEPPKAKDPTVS
As to the kind of experiment: Activation of HSF1 in human L132 cells assessed as increase in HSP70 mRNA expression at 3 uM after 12 hrs by RT-PCR analysis. The format is cell-based. The gist of the method:
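L132 human lung fibroblasts treated 12 h at 3 μM; hsp27 and hsp70 mRNA measured by RT-PCR under the same conditions as immunoblotting. Celastrol 1 μM positive control.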

Test [3] deals with L132. Briefly: Cytoprotective activity against cisplatin-induced caspase3 cleavage in human L-132 cells at 3 uM pretreated for 1 hr followed by cisplatin addition measured after 24 hrs by immunoblotting analysis. In kind it is functional, cell-based. The essentials:
as §1

For test [4], the target named is T2, Heat shock factor protein 1 (Mus musculus) (UniProt P38532).
T2 sequence (whole entry): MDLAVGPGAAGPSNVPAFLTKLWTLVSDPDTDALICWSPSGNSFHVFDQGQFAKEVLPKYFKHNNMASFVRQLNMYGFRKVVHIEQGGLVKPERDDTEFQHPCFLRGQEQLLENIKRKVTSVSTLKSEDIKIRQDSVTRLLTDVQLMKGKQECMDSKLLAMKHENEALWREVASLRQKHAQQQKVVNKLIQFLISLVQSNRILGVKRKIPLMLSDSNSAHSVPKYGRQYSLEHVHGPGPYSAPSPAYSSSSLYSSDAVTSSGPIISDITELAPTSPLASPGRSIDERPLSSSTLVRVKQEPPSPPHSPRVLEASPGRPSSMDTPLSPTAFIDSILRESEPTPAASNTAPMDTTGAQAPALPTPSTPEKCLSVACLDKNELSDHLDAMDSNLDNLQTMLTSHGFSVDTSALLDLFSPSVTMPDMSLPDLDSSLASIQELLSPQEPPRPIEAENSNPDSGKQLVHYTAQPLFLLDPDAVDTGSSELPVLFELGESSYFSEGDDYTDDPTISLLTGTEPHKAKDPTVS
As to the kind of experiment: Activation of HSF1 in MEF assessed as protection against cisplatin-induced caspase3 cleavage at 3 uM pretreated for 1 hr followed by cisplatin addition measured after 24 hrs by immunoblotting analysis. The format is cell-based. The essentials:
(§2)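 HSF1+/+ or HSF1−/− MEFs in DMEM with heat-inactivated 10% FBS, nonessential amino acids, glutamine, HEPES, 37 °C, 5% CO2. 1 h pretreatment at 3 μM, then 0.5 μM paclitaxel or 20 μM cisplatin for 24 h, or 10 Gy 137Cs γ-rays (3.81 Gy/min) for 48 h. Cleaved PARP and caspase-3 immunoblotted; bands normalized to loading control, fold-change vs negative control, ≥3 independent experiments.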

In test [5] the test system is MEF. Briefly: Cytoprotective activity against paclitaxel-induced caspase3 cleavage in HSF1 deficient MEF at 3 uM pretreated for 1 hr followed by paclitaxel addition measured after 24 hrs by immunoblotting analysis. In kind it is functional, cell-based. The conditions noted are these: Mus musculus. The essentials: as §2
Test [6] deals with Mus musculus. Briefly: Protection against IR-induced irritability in ICR mouse at 5 to 10 mg/kg, ip administered once before and three times after 7 Gy irradiation measured daily for 30 days. The format is functional, organism-based. The gist of the method: (§3)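 Female ICR mice (5–6 weeks, 25–30 g) given 7 Gy whole-body IR; dosed ip at 5 or 10 mg/kg once before and three times after IR, DMSO stock diluted in modified PBS. Survival days and radiation sickness signs checked twice daily; 10 mice per group.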

Test [7] concerns Mus musculus. As to the kind of experiment: Protection against IR-induced reduction in cellular proliferation in ICR mouse at 10 mg/kg, ip administered once before and three times after 4.5 Gy irradiation measured after 9 days by Ki67 staining-based immunohistochemical analysis. In kind it is functional, organism-based. The gist of the method:
(§4)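 Female ICR mice (5–6 weeks) given 4.5 Gy whole-body IR, dosed ip at 10 mg/kg once before and three times after IR; 5 per group, sacrificed day 9. BM cellularity from H&E (hematopoietic cells per 200×200 μm area); peripheral WBC, lymphocytes, neutrophils; Ki67 IHC counted in five fields per femur; relative spleen weight vs control. Means ± SD, Student's t test.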

In test [8] the test system is L132. Briefly: Cytoprotective activity against IR-induced PARP cleavage in human L-132 cells at 3 uM pretreated for 1 hr followed by 10 Gy irradiation measured after 48 hrs by immunoblotting analysis. The format is functional, cell-based. The gist of the method: as §1
For test [9], the target named is T2, Heat shock factor protein 1 (Mus musculus). Briefly: Activation of HSF1 in MEF assessed as protection against IR-induced PARP cleavage at 3 uM pretreated for 1 hr followed by 10 Gy irradiation measured after 48 hrs by immunoblotting analysis. In kind it is cell-based. The essentials: as §2
In test [10] the target is T1, Heat shock factor protein 1 (Homo sapiens). Briefly: Activation of HSF1 in human NCI-H460 cells expressing pGL4-hsp70 construct assessed as upregulation of hsp70 promoter activity at 10 to 30 uM after 12 hrs by luciferase reporter gene assay. In kind it is cell-based. The essentials: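 NCI-H460 cells stably carrying hsp25 or hsp70 promoter–luciferase reporters, seeded, treated after 24 h at 10 or 30 μM and harvested 12 h later. Lysate luciferase normalized to β-galactosidase; mean of three independent experiments, fold-change vs negative control.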

Test [11] relates to Mus musculus. Briefly: Protection against IR-induced reduction of food and water intake in ICR mouse at 5 to 10 mg/kg, ip administered once before and three times after 7 Gy irradiation measured daily for 30 days. The format is functional, organism-based. The gist of the method:
as §3

In test [12] the test system is Mus musculus. Briefly: Protection against IR-induced reduction of spleen weight in ICR mouse at 10 mg/kg, ip administered once before and three times after irradiation measured after 9 days. In kind it is functional, organism-based. The essentials:
as §4

In test [13] the test system is Mus musculus. Briefly: Protection against IR-induced reduction in circulating WBCs in ICR mouse at 10 mg/kg, ip administered once before and three times after 4.5 Gy irradiation measured after 9 days. The format is functional, organism-based. The essentials: as §4
Test [14] deals with L132. Briefly: Cytoprotective activity against cisplatin-induced PARP cleavage in human L-132 cells at 3 uM pretreated for 1 hr followed by cisplatin addition measured after 24 hrs by immunoblotting analysis. The format is functional, cell-based. The gist of the method:
as §1

Regarding `COc1cc(/C=C/CO)ccc1O` [CONIFERYL ALCOHOL], the outcome in test [1], in [2], in test [3], in [4], in test [6] and in [7] was Active. For the same compound, the result in [8], in [9], in test [10], in test [11], in test [12] and in test [13] was Active. In test [14], the result was Active. In test [5], the result was inactive.

As for `COc1cc(/C=C/C=O)ccc1O` [CONIFERYL ALDEHYDE], the result in test [1], in test [2], in test [3], in test [4], in test [6] and in test [7] was Active. In addition, the outcome in [8], in [9], in [10], in [11], in test [12] and in test [13] was Active. Further, the result in test [14] was Active. The result in [5] was inactive.
